Legend:
B2 bradykinin receptor [1] = target: T1, B2 bradykinin receptor (Homo sapiens, UniProt P30411); assay: Displacement of [3H]BK from human bradykinin B2 receptor transfected in CHO cells; format: cell-based
T1 sequence (P30411 whole entry): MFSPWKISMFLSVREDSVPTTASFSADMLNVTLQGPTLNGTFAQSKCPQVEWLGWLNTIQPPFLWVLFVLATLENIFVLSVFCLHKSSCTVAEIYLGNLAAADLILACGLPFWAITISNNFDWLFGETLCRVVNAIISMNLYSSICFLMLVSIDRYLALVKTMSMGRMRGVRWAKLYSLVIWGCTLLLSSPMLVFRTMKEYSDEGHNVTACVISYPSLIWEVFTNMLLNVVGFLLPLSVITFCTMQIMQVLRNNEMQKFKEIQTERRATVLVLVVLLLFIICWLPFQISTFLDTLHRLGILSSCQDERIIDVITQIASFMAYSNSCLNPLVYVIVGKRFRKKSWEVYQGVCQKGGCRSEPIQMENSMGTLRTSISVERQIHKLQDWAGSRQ
In short: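 pKi from inhibition of specific [3H]-BK binding to membrane preparations of CHO cells stably transfected with the human B2 receptor.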

B2 bradykinin receptor [2] = target: T1, B2 bradykinin receptor; assay: Antagonist potency at human bradykinin B2 receptor assessed as effect on inositol monophosphate accumulation in CHOdhfr- cells; format: functional, cell-based; details: read-out: pA2 (converted)
In short: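 pA2 derived from antagonism of bradykinin-stimulated inositol monophosphate accumulation in CHOdhfr- cells stably transfected with the human B2 receptor.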

[3] = target: T2, B2 bradykinin receptor (Cavia porcellus) (UniProt O70526); assay: Inhibition of BK-induced bronchoconstriction in Dunkin Hartley guinea pig at 100 nmol/kg, it; format: functional; set-up: scale not given: the % may be the effect or the level left
T2 sequence (whole entry): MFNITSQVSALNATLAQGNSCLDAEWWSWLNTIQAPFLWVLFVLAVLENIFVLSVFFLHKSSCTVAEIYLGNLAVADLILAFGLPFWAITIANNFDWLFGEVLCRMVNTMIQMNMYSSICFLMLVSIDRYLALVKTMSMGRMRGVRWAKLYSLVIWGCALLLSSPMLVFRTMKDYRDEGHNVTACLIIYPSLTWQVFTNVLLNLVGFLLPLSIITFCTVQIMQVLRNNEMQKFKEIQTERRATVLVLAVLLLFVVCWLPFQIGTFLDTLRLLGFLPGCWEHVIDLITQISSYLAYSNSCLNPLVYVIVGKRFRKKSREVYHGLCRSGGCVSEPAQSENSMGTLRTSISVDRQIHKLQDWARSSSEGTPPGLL
In short: (§1)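 Compound was given intratracheally to anaesthetized guinea pigs. Five min later, BK (10 nmol/kg iv) challenge was given and repeated every 30 min for 210 min. Pulmonary insufflation pressure was monitored. Result is Σ%: residual BK response as % of basal, normalized to control at 5–210 min time points, expressed as % of theoretical maximum.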

[4] = target: T2, B2 bradykinin receptor (Cavia porcellus); assay: Effect on BK-induced hypotension in Dunkin Hartley guinea pig at 100 nmol/kg, it; format: functional
In short: (§2)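 Compound was given intratracheally to anaesthetized guinea pigs. Five min later, BK (10 nmol/kg iv) challenge was given and repeated every 30 min for 210 min. Blood pressure was monitored. Result is Σ%: residual BK response as % of basal, normalized to control at each observation time (5–210 min), expressed as % of theoretical maximum.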

B1 bradykinin receptor = target: T3, B1 bradykinin receptor (Homo sapiens, UniProt P46663); assay: Binding affinity to human bradykinin B1 receptor
T3 sequence (P46663 whole entry): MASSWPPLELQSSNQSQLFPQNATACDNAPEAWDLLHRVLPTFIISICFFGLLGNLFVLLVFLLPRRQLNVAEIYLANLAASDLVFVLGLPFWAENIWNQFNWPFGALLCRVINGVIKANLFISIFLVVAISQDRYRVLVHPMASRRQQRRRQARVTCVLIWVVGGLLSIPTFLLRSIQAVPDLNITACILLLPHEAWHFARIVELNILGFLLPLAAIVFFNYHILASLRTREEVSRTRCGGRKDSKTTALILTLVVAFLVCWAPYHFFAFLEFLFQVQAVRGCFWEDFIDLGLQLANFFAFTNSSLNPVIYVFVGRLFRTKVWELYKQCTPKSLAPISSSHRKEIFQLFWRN

[5] = target: T2, B2 bradykinin receptor (Cavia porcellus); assay: Inhibition of BK-induced bronchoconstriction in Dunkin Hartley guinea pig at 300 nmol/kg, it; format: functional; set-up: scale not given: the % may be the effect or the level left; in short: as §1
[6] = target: T2, B2 bradykinin receptor (Cavia porcellus); assay: Effect on BK-induced hypotension in Dunkin Hartley guinea pig at 300 nmol/kg, it; format: functional; in short: as §2

Compound | Ki (B2 bradykinin receptor [1]) [nM] | Kb (B2 bradykinin receptor [2]) [nM] | Activity [3] [%] | Activity [4] [%] | Ki (B1 bradykinin receptor) [nM] | Activity [5] [%] | Activity [6] [%]
Cc1cc(C)c2cccc(OCc3c(Cl)ccc(S(=O)(=O)NC4(C(=O)N5CCN(C(=O)C[C@@H](N)CCC[N+](C)(C)C)CC5)CCCC4)c3Cl)c2n1 | 0.2 | 1.58 | 57 | 96 | > 10000 | – | –
Cc1cc(C)c2cccc(OCc3c(Cl)ccc(S(=O)(=O)NC4(C(=O)N5CCN(C(=O)C[C@H](CCCN)[N+](C)(C)C)CC5)CCCC4)c3Cl)c2n1 | 0.126 | 1.26 | 72 | 94 | > 10000 | – | –
Cc1cc(C)c2cccc(OCc3c(Cl)ccc(S(=O)(=O)NC4(C(=O)N5CCN(C(=O)CCC[N+](C)(C)C)CC5)CCCC4)c3Cl)c2n1 | – | 2 | 65 | 83 | > 10000 | – | –
Cc1cc(C)c2cccc(OCc3c(Cl)ccc(S(=O)(=O)NC4(C(=O)N5CCN(C(=O)[C@H](CCCC[N+](C)(C)C)[N+](C)(C)C)CC5)CCCC4)c3Cl)c2n1 | 0.2 | 6.31 | – | – | > 10000 | – | –
Cc1cc(C)c2cccc(OCc3c(Cl)ccc(S(=O)(=O)NC4(C(=O)N5CCN(C(=O)[C@@H](N)CCCCN)CC5)CCCC4)c3Cl)c2n1 | 0.316 | 2 | – | – | > 10000 | – | –
Cc1cc(C)c2cccc(OCc3c(Cl)ccc(S(=O)(=O)NC4(C(=O)N5CCN(C(=O)[C@H](CCCCN)[N+](C)(C)C)CC5)CCCC4)c3Cl)c2n1 | – | 1.58 | 39 | 84 | > 10000 | – | –
Cc1cc(C)c2cccc(OCc3c(Cl)ccc(S(=O)(=O)NC4(C(=O)N5CCN(C(=O)C[C@@H](N)CCCNC(=N)N)CC5)CCCC4)c3Cl)c2n1 | – | 0.794 | 78 | 100 | > 10000 | – | –
Cc1cc(C)c2cccc(OCc3c(Cl)ccc(S(=O)(=O)NC4(C(=O)N5CCN(C(=O)C[N+](C)(C)C)CC5)CCCC4)c3Cl)c2n1 | 0.398 | 5.01 | 54 | 91 | > 10000 | – | –
Cc1cc(C)c2cccc(OCc3c(Cl)ccc(S(=O)(=O)NC4(C(=O)N5CCN(C(=O)[C@H](CCCN)[N+](C)(C)C)CC5)CCCC4)c3Cl)c2n1 | 0.251 | 0.501 | 43 | 82 | > 10000 | – | –
Cc1cc(C)c2cccc(OCc3c(Cl)ccc(S(=O)(=O)NC4(C(=O)N5CCN(C(=O)C[C@@H](N)CCCN)CC5)CCCC4)c3Cl)c2n1 | 0.631 | 0.501 | 46 | 100 | > 10000 | – | –
Cc1cc(C)c2cccc(OCc3c(Cl)ccc(S(=O)(=O)NC4(C(=O)N5CCN(C(=O)CCCCCNC(=N)N)CC5)CCCC4)c3Cl)c2n1 | 1.26 | 2 | – | – | > 10000 | – | –
Cc1cc(C)c2cccc(OCc3c(Cl)ccc(S(=O)(=O)NC4(C(=O)N5CCN(C(=O)CCCCC[N+](C)(C)C)CC5)CCCC4)c3Cl)c2n1 | – | 5.01 | – | – | > 10000 | – | –
Cc1cc(C)c2cccc(OCc3c(Cl)ccc(S(=O)(=O)NC4(C(=O)N5CCN(C(=O)[C@H](CCC[N+](C)(C)C)[N+](C)(C)C)CC5)CCCC4)c3Cl)c2n1 | 0.2 | 2.51 | – | – | > 10000 | – | –
Cc1cc(C)c2cccc(OCc3c(Cl)ccc(S(=O)(=O)NC4(C(=O)N5CCN(C(=O)[C@@H](N)CC[N+](C)(C)C)CC5)CCCC4)c3Cl)c2n1 | 0.316 | 2 | 45 | 87 | > 10000 | – | –
CC(=O)N1CCC(NS(=O)(=O)c2ccc(Cl)c(COc3cccc4c(C)cc(C)nc34)c2Cl)(C(=O)N2CCN(C(=O)[C@@H](N)CCC[N+](C)(C)C)CC2)CC1 | 0.158 | 1.26 | – | – | > 10000 | – | –
Cc1cc(C)c2cccc(OCc3c(Cl)ccc(S(=O)(=O)NC4(C(=O)N5CCN(C(=O)[C@@H](N)CCCC[N+](C)(C)C)CC5)CCCC4)c3Cl)c2n1 | – | 1.26 | 35 | 94 | > 10000 | – | –
Cc1cc(C)c2cccc(OCc3c(Cl)ccc(S(=O)(=O)NC4(C(=O)N5CCN(C(=O)[C@H](CCCCN(C)C)N(C)C)CC5)CCCC4)c3Cl)c2n1 | 0.2 | 3.16 | – | – | > 10000 | – | –
Cc1cc(C)c2cccc(OCc3c(Cl)ccc(S(=O)(=O)NC4(C(=O)N5CCN(C(=O)[C@@H](N)CCC[N+](C)(C)C)CC5)CCCC4)c3Cl)c2n1 | 0.0501 | 0.501 | 24 | 100 | > 10000 | – | –
Cc1cc(C)c2cccc(OCc3c(Cl)ccc(S(=O)(=O)NC4(C(=O)N5CCN(C(=O)[C@@H](N)CCC[N+](C)(C)C)CC5)CCN(C)CC4)c3Cl)c2n1 | 0.0794 | 0.251 | 40 | 86 | > 10000 | – | –
Cc1cc(C)c2cccc(OCc3c(Cl)ccc(S(=O)(=O)NC4(C(=O)N5CCN(C(=O)[C@@H](N)CCC[N+](C)(C)C)CC5)CCNCC4)c3Cl)c2n1 | 0.501 | 1.58 | – | – | > 10000 | – | –
Cc1cc(C)c2cccc(OCc3c(Cl)ccc(S(=O)(=O)NC4(C(=O)N5CCN(C(=O)CCCC[N+](C)(C)C)CC5)CCCC4)c3Cl)c2n1 | 0.251 | 1.58 | – | – | > 10000 | – | –
Cc1cc(C)c2cccc(OCc3c(Cl)ccc(S(=O)(=O)NC4(C(=O)N5CCN(C(=N)NCCCN(C)C)CC5)CCCC4)c3Cl)c2n1 | 0.631 | 0.501 | – | – | > 10000 | 24 | 69
Cc1cc(C)c2cccc(OCc3c(Cl)ccc(S(=O)(=O)NC4(C(=O)N5CCN(C(=O)[C@@H](N)CCC[N+](C)(C)C)CC5)CCSCC4)c3Cl)c2n1 | 0.0501 | 0.158 | 59 | 89 | > 10000 | – | –
Cc1cc(C)c2cccc(OCc3c(Cl)ccc(S(=O)(=O)NC4(C(=O)N5CCN(C(=O)[C@H](CCCCNC(=N)N)[N+](C)(C)C)CC5)CCCC4)c3Cl)c2n1 | 0.1 | 0.631 | 61 | 90 | > 10000 | – | –
Cc1cc(C)c2cccc(OCc3c(Cl)ccc(S(=O)(=O)NC4(C(=O)N5CCN(C(=N)NCCC[N+](C)(C)C)CC5)CCCC4)c3Cl)c2n1 | 0.398 | 1.58 | – | – | > 10000 | 17 | 87
